Assay results as given in ChEMBL document CHEMBL4406880, “Design, synthesis, and bioactivity of dihydropyrimidine derivatives as kinesin spindle protein inhibitors” (Bioorg Med Chem, 2019).

Legend:
Assay type in all cases: functional
SK-MEL-5 [1] = test: Growth inhibition of human SK-MEL-5 cells assessed as cell viability at 100 uM incubated for 48 hrs by sulforhodamine B assay; conditions: SK-MEL-5, 48 h, read-out: Activity
SN12C = test: Growth inhibition of human SN12C cells assessed as cell viability at 100 uM incubated for 48 hrs by sulforhodamine B assay; conditions: read-out: Activity
Malme-3M = test: Growth inhibition of human MALME-3M cells assessed as cell viability at 100 uM incubated for 48 hrs by sulforhodamine B assay; conditions: read-out: Activity
NCI-H522 [2] = test: Growth inhibition of human NCI-H522 cells incubated for 48 hrs by sulforhodamine B assay; conditions: NCI-H522, 48 h
Method in brief: (§1)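 NCI-60 five-dose SRB assay in RPMI 1640 with 5% FBS, 37 °C, 5% CO2. Compound given at five tenfold dilutions, 0.01–100 µM, for 48 h. Adherent cells fixed with TCA, suspension cells with 16% final TCA. Bound SRB read at 515 nm and growth calculated against time-zero and untreated controls. GI50 taken from dose–response curves as the concentration giving a 50% decrease in net cell growth.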

SF-268 = test: Growth inhibition of human SF268 cells assessed as cell viability at 0.1 uM incubated for 48 hrs by sulforhodamine B assay; conditions: SF-268, 48 h, read-out: Activity
NCI-H522 [3] = test: Growth inhibition of human NCI-H522 cells assessed as cell viability at 100 uM incubated for 48 hrs by sulforhodamine B assay; conditions: NCI-H522, 48 h, read-out: Activity
MCF7 = test: Growth inhibition of human MCF7 cells assessed as cell viability at 100 uM incubated for 48 hrs by sulforhodamine B assay; conditions: MCF7, 48 h, read-out: Activity
SNB-75 [4] = test: Growth inhibition of human SNB75 cells assessed as cell viability at 0.1 uM incubated for 48 hrs by sulforhodamine B assay; conditions: SNB-75, 48 h, read-out: Activity
NCI-H23 = test: Growth inhibition of human NCI-H23 cells assessed as cell viability at 100 uM incubated for 48 hrs by sulforhodamine B assay; conditions: NCI-H23, 48 h, read-out: Activity
UACC-257 = test: Growth inhibition of human UACC257 cells assessed as cell viability at 100 uM incubated for 48 hrs by sulforhodamine B assay; conditions: UACC-257, 48 h, read-out: Activity
786-0 = test: Growth inhibition of human 786-0 cells assessed as cell viability at 1 uM incubated for 48 hrs by sulforhodamine B assay; conditions: 786-0, 48 h, read-out: Activity
Method in brief: (§2)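 NCI-60 five-dose mode: five tenfold dilutions (0.01, 0.1, 1, 10, 100 µM) are applied for 48 h to cells in RPMI 1640 with 5% FBS at 37 °C. Endpoint is TCA fixation with sulforhodamine B read at 515 nm. % growth comes from the 0 h and control absorbances. GI50 is the concentration giving a 50% reduction in net cell growth.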

IGROV-1 = test: Growth inhibition of human IGROV1 cells assessed as cell viability at 0.001 uM incubated for 48 hrs by sulforhodamine B assay relative to control; conditions: IGROV-1, 48 h, read-out: Activity
SF-295 = test: Growth inhibition of human SF295 cells assessed as cell viability at 0.1 uM incubated for 48 hrs by sulforhodamine B assay; conditions: SF-295, 48 h, read-out: Activity
SNB-75 [5] = test: Growth inhibition of human SNB75 cells incubated for 48 hrs by sulforhodamine B assay; conditions: SNB-75, 48 h
Method in brief: (§3)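 NCI-60 five-dose SRB assay. Cells were exposed for 48 h to tenfold dilutions of 0.01, 0.1, 1, 10 and 100 µM, in RPMI 1640 with 5% FBS. Plates fixed with TCA at the time of drug addition served as the time-zero reference. GI50 is the concentration giving a 50% reduction in net growth. TGI is total growth inhibition. LC50 is a net 50% loss of the initial cells.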

HOP-92 = test: Growth inhibition of human HOP92 cells assessed as cell viability at 0.1 uM incubated for 48 hrs by sulforhodamine B assay; conditions: HOP-92, 48 h, read-out: Activity
SK-MEL-5 [6] = test: Growth inhibition of human SK-MEL-5 cells assessed as cell viability at 1 uM incubated for 48 hrs by sulforhodamine B assay; conditions: SK-MEL-5, 48 h, read-out: Activity
NCI-H522 [7] = test: Growth inhibition of human NCI-H522 cells assessed as cell viability at 0.1 uM incubated for 48 hrs by sulforhodamine B assay; conditions: NCI-H522, 48 h, read-out: Activity
NCI/ADR-RES = test: Growth inhibition of human NCI/ADR-RES cells assessed as cell viability at 0.001 uM incubated for 48 hrs by sulforhodamine B assay relative to control; conditions: read-out: Activity
A549 = test: Growth inhibition of human A549/ATCC cells incubated for 48 hrs by sulforhodamine B assay; conditions: A549, 48 h; method in brief: as §2
SW-620 = test: Growth inhibition of human SW620 cells incubated for 48 hrs by sulforhodamine B assay; conditions: SW-620, 48 h; method in brief: as §3
U-251 = test: Growth inhibition of human U251 cells assessed as cell viability at 0.001 uM incubated for 48 hrs by sulforhodamine B assay relative to control; conditions: U-251, 48 h, read-out: Activity
CAKI-1 = test: Growth inhibition of human Caki1 cells assessed as cell viability at 1 uM incubated for 48 hrs by sulforhodamine B assay; conditions: CAKI-1, 48 h, read-out: Activity
UO-31 = test: Growth inhibition of human UO31 cells assessed as cell viability at 0.1 uM incubated for 48 hrs by sulforhodamine B assay; conditions: UO-31, 48 h, read-out: Activity
SNB-19 = test: Growth inhibition of human SNB19 cells incubated for 48 hrs by sulforhodamine B assay; conditions: SNB-19, 48 h; method in brief: as §3
MDA-MB-231 = test: Growth inhibition of human MDA-MB-231 cells incubated for 48 hrs by sulforhodamine B assay; conditions: MDA-MB-231, 48 h; method in brief: as §1
[8] = read-out: LC50 (the source's name)
[9] = read-out: pLC50 (the source's name) (converted)

## CC1=C(C(=O)OCc2ccccc2)C(c2ccc3c(c2)OCO3)n2c(nc3ccccc32)N1 (racemic)
SK-MEL-5 [1]
  viability at 100 µM: 35%
SN12C
  viability at 100 µM: 25%
Malme-3M
  viability at 100 µM: 20%
NCI-H522 [2]; read-out: GI50
  GI50: 0.14 µM
NCI-H522 [2]; [8]
  CC50: > 100 µM
NCI-H522 [2]; read-out: TGI
  TGI: 33.2 µM
NCI-H522 [2]; read-out: pGI50 (converted)
  GI50: 0.135 µM
NCI-H522 [2]; [9]
  CC50: > 100 µM
NCI-H522 [2]; read-out: pTGI (converted)
  TGI: 33.1 µM
SF-268
  viability at 0.1 µM: 94%
NCI-H522 [3]
  viability at 100 µM: -8%
MCF7
  viability at 100 µM: 7%
SNB-75 [4]
  viability at 0.1 µM: 79%
NCI-H23
  viability at 100 µM: 44%
UACC-257
  viability at 100 µM: 46%
786-0
  viability at 1 µM: 27%
IGROV-1
  viability at 0.001 µM: 92%
SF-295
  viability at 0.1 µM: 87%
SNB-75 [5]; read-out: GI50
  GI50: 0.22 µM
SNB-75 [5]; read-out: LC50
  LC50 (concentration giving 50% net loss of initial cells): > 100 µM
SNB-75 [5]; read-out: TGI
  TGI: 0.8 µM
SNB-75 [5]; read-out: pGI50 (converted)
  GI50: 0.214 µM
SNB-75 [5]; read-out: pLC50 (converted)
  LC50 (concentration giving 50% net loss of initial cells): > 100 µM
SNB-75 [5]; read-out: pTGI (converted)
  TGI: 0.794 µM
HOP-92
  viability at 0.1 µM: 70%
SK-MEL-5 [6]
  viability at 1 µM: 32%
NCI-H522 [7]
  viability at 0.1 µM: 57%
NCI/ADR-RES
  viability at 0.001 µM: 93%
A549; read-out: GI50
  GI50: 0.68 µM
A549; [8]
  CC50: > 100 µM
A549; read-out: TGI
  TGI: > 100 µM
A549; read-out: pGI50 (converted)
  GI50: 0.676 µM
A549; [9]
  CC50: > 100 µM
A549; read-out: pTGI
  TGI: > 100 µM
SW-620; read-out: GI50
  GI50: 0.39 µM
SW-620; read-out: LC50
  LC50 (concentration causing 50% net loss of initial cells): > 100 µM
SW-620; read-out: TGI
  TGI: > 100 µM
SW-620; read-out: pGI50 (converted)
  GI50: 0.389 µM
SW-620; read-out: pLC50 (converted)
  LC50 (concentration causing 50% net loss of initial cells): > 100 µM
SW-620; read-out: pTGI
  TGI: > 100 µM
U-251
  viability at 0.001 µM: 94%
CAKI-1
  viability at 1 µM: 20%
UO-31
  viability at 0.1 µM: 93%
SNB-19; read-out: GI50
  GI50: 0.56 µM
SNB-19; [8]
  CC50: > 100 µM
SNB-19; read-out: TGI
  TGI: > 100 µM
SNB-19; read-out: pGI50 (converted)
  GI50: 0.562 µM
SNB-19; [9]
  CC50: > 100 µM
SNB-19; read-out: pTGI
  TGI: > 100 µM
MDA-MB-231; read-out: GI50
  GI50: 85.7 µM
MDA-MB-231; [8]
  CC50: > 100 µM
MDA-MB-231; read-out: TGI
  TGI: > 100 µM
MDA-MB-231; read-out: pGI50 (converted)
  GI50: 85.1 µM
MDA-MB-231; [9]
  CC50: > 100 µM
MDA-MB-231; read-out: pTGI
  TGI: > 100 µM
